Measured values reported in ChEMBL document CHEMBL2010794, “Discovery of nor-seco himbacine analogs as thrombin receptor antagonists” (Bioorg Med Chem Lett, 2012).
Values belong to the compound of their own block, whether it stands above or below them. Activity calls are given as the source filed them. The calls are words filed in the database; no cut-off is given here.

What was measured:
[1] = AUC (0 to 24 hrs) in cynomolgus monkey plasma at 1 mg/kg, po; format: ADME, organism-based, Macaca fascicularis; parameters: time < 24 hr, dose 1 mg/kg, route oral
Cynomolgus monkey [2] = test: Ex-vivo inhibition of PAR1 in cynomolgus monkey assessed as inhibition of haTRAP-induced platelet aggregation at 1 mg/kg, po at 24 hrs by aggregometry; format: functional; conditions: Macaca fascicularis
Method in brief: (§1)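 Cynomolgus monkeys dosed orally in 20% PEG-HPBCD (hydrochloride salt for the 7a-hydroxy series); blood sampled at various times up to 24 h; haTRAP added to whole blood at 1 µM to trigger aggregation, measured by aggregometer; result given as % reduction in haTRAP-induced aggregation at the stated dose and time.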

Cynomolgus monkey [3] = test: Ex-vivo inhibition of PAR1 in cynomolgus monkey assessed as inhibition of haTRAP-induced platelet aggregation at 3 mg/kg, po at 24 hrs by aggregometry; format: functional; conditions: Macaca fascicularis; method in brief: as §1
Cynomolgus monkey [4] = test: Ex-vivo inhibition of PAR1 in cynomolgus monkey assessed as inhibition of haTRAP-induced platelet aggregation at 0.3 mg/kg, po by aggregometry; format: functional, organism-based; parameters: dose 0.3 mg/kg; conditions: Macaca fascicularis; method in brief: as §1
[5] = AUC (0 to 6 hrs) in rat at 10 mg/kg, po; format: ADME, organism-based; parameters: time < 6 hr, dose 10 mg/kg, route oral; conditions: plasma
Method in brief: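 Rats given a single 10 mg/kg oral dose in 0.4% methylcellulose; plasma levels followed up to 6 h; AUC from 0 to 6 h reported in ng h/mL.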

[6] = biological target: T1, Proteinase-activated receptor 1 (Homo sapiens, UniProt P25116); test: Displacement of [3H]haTRAP from human PAR1 after 1 hr by TopCount scintillation counting; conditions: read-out: IC50
T1 sequence (P25116 whole entry): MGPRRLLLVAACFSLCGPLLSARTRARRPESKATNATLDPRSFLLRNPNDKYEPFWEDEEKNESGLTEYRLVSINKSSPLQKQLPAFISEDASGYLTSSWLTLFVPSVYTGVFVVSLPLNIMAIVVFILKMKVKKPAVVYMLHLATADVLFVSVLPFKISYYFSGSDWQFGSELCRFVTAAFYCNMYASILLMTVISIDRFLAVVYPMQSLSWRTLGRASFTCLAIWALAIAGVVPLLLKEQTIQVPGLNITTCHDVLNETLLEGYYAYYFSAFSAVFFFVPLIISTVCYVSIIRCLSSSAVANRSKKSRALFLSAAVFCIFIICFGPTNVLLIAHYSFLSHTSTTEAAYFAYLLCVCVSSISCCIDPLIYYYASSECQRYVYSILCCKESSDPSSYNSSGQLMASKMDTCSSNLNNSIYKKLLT
Method in brief: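 PAR-1 receptors isolated from human platelets; competition binding against [³H]haTRAP radioligand; values expressed as IC₅₀ (nM).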

Cynomolgus monkey [7] = test: Ex-vivo inhibition of PAR1 in cynomolgus monkey assessed as inhibition of haTRAP-induced platelet aggregation at 1 mg/kg, po by aggregometry; format: functional, organism-based; parameters: dose 1 mg/kg; conditions: Macaca fascicularis; method in brief: as §1
[8] = Volume of distribution at steady state in cynomolgus monkey at 1 mg/kg, po and 1 mg/kg, iv; format: ADME, organism-based, Macaca fascicularis; conditions: in vivo, read-out: Vdss
Method in brief: (§2)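 Full cynomolgus PK study: 1 mg/kg oral in 0.4% methylcellulose and 1 mg/kg intravenous in 20% HPBCD; AUC, oral Cmax, Tmax, half-life, Vd(ss) and clearance derived from plasma concentrations.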

[9] = Half life in cynomolgus monkey at 1 mg/kg, po and 1 mg/kg, iv; format: ADME, organism-based, Macaca fascicularis; conditions: in vivo; method in brief: as §2
[10] = Cmax in cynomolgus monkey at 1 mg/kg, po; format: ADME, organism-based, Macaca fascicularis; parameters: dose 1 mg/kg, route oral; conditions: in vivo; method in brief: as §2
[11] = Clearance in cynomolgus monkey at 1 mg/kg, po and 1 mg/kg, iv; format: ADME, organism-based, Macaca fascicularis; conditions: in vivo; method in brief: as §2
[12] = AUC (0 to 24 hrs) in cynomolgus monkey at 1 mg/kg, po and 1 mg/kg, iv; format: ADME, organism-based, Macaca fascicularis; conditions: plasma; method in brief: as §2
[13] = Tmax in cynomolgus monkey at 1 mg/kg, po and 1 mg/kg, iv; format: ADME, organism-based, Macaca fascicularis; conditions: in vivo; method in brief: as §2
[14] = Oral bioavailability in cynomolgus monkey at 1 mg/kg; format: ADME, organism-based, Macaca fascicularis; conditions: in vivo; method in brief: as §2
[15] = AUC (0 to 24 hrs) in cynomolgus monkey plasma at 3 mg/kg, po; format: ADME, organism-based, Macaca fascicularis; parameters: time < 24 hr, dose 3 mg/kg, route oral
Cynomolgus monkey [16] = test: Ex-vivo inhibition of PAR1 in cynomolgus monkey assessed as inhibition of haTRAP-induced platelet aggregation at 3 mg/kg, po at 6 hrs by aggregometry; format: functional; conditions: Macaca fascicularis; method in brief: as §1

AUC(0-t) at 24 h [1]: 6280 ng·h/mL
Compound: CC[C@H]1[C@H](/C=C/c2ccc(-c3cccc(C#N)c3)cn2)[C@@H]2[C@@H](C)OC(=O)[C@]2(O)C[C@@H]1C.Cl
inhibition in vivo at 1 mg/kg (Cynomolgus monkey [2]): 60%

Compound: CC[C@H]1[C@H](/C=C/c2ccc(-c3ccccc3)cn2)[C@@H]2[C@@H](C)OC(=O)[C@]2(O)C[C@@H]1C
inhibition (Cynomolgus monkey [3]): Active
inhibition (Cynomolgus monkey [4]): Active

AUC(0-t) at 6 h [5]: 203 ng·h/mL
IC50 [6]: 35 nM
Compound: CC[C@H]1[C@H](/C=C/c2ccc(-c3cccc(C)c3)cn2)[C@@H]2[C@@H](C)OC(=O)[C@]2(O)C[C@@H]1C

AUC(0-t) at 6 h [5]: 1900 ng·h/mL
IC50 [6]: 49 nM
Compound: CC[C@H]1[C@H](/C=C/c2ccc(-c3cccnc3)cn2)[C@@H]2[C@@H](C)OC(=O)[C@]2(O)C[C@@H]1C [listing 1 of 2 here]

IC50 [6]: 21 nM
Compound: CC[C@H]1[C@H](/C=C/c2ccc(-c3cccc(C#N)c3)cn2)[C@@H]2[C@@H](C)OC(=O)[C@@H]2C[C@@H]1C

Compound: CC[C@H]1[C@H](/C=C/c2ccc(-c3cccc(OC)c3)cn2)[C@@H]2[C@@H](C)OC(=O)[C@]2(O)C[C@@H]1C
inhibition (Cynomolgus monkey [7]): inactive

Vd [8]: 1.5 L/kg
half-life [9]: 10.7 h
Cmax [10]: 397 ng/mL
clearance [11]: 3.3 mL/min/kg
AUC(0-t) at 24 h [1]: 3820 ng·h/mL
AUC(0-t) [12]: 3980 ng·h/mL
Tmax [13]: 1 h
bioavailability [14]: 78%
Compound: CC[C@H]1[C@H](/C=C/c2ccc(-c3ccccc3)cn2)[C@@H]2[C@@H](C)OC(=O)[C@]2(O)C[C@@H]1C.Cl
inhibition in vivo at 1 mg/kg (Cynomolgus monkey [2]): 65%

AUC(0-t) at 6 h [5]: 3160 ng·h/mL
IC50 [6]: 33 nM
Compound: CC[C@H]1[C@H](/C=C/c2ccc(-c3ccccc3C)cn2)[C@@H]2[C@@H](C)OC(=O)[C@]2(O)C[C@@H]1C

AUC(0-t) at 6 h [5]: 168 ng·h/mL
IC50 [6]: 8.1 nM
Compound: CC[C@H]1[C@H](/C=C/c2ccc(-c3ccccc3OC)cn2)[C@@H]2[C@@H](C)OC(=O)[C@]2(O)C[C@@H]1C

AUC(0-t) at 24 h [15]: 2720 ng·h/mL
Compound: CC[C@H]1[C@H](/C=C/c2ccc(-c3ccccc3C)cn2)[C@@H]2[C@@H](C)OC(=O)[C@]2(O)C[C@@H]1C.Cl
inhibition in vivo at 3 mg/kg (Cynomolgus monkey [16]): 55%

AUC(0-t) at 6 h [5]: 148 ng·h/mL
IC50 [6]: 8.6 nM
Compound: CC[C@H]1[C@H](/C=C/c2ccc(-c3ccoc3)cn2)[C@@H]2[C@@H](C)OC(=O)[C@]2(O)C[C@@H]1C

IC50 [6]: 513 nM
Compound: CC[C@H]1[C@H](/C=C/c2ccc(-c3cc(Cl)ccc3Cl)cn2)[C@@H]2[C@@H](C)OC(=O)[C@@H]2C[C@@H]1C

Compound: CC[C@H]1[C@H](/C=C/c2ccc(-c3cccnc3)cn2)[C@@H]2[C@@H](C)OC(=O)[C@]2(O)C[C@@H]1C [listing 2 of 2 here]
inhibition in vivo at 3 mg/kg (Cynomolgus monkey [3]): 45%

AUC(0-t) at 6 h [5]: 397 ng·h/mL
IC50 [6]: 4.6 nM
Compound: CC[C@H]1[C@H](/C=C/c2ccc(-c3ccsc3)cn2)[C@@H]2[C@@H](C)OC(=O)[C@]2(O)C[C@@H]1C

IC50 [6]: 20 nM
Compound: CC[C@H]1[C@H](/C=C/c2ccc(-c3ccccc3C)cn2)[C@@H]2[C@@H](C)OC(=O)[C@@H]2C[C@@H]1C

IC50 [6]: 24 nM
Compound: CC[C@H]1[C@H](/C=C/c2ccc(-c3cccc(C(F)(F)F)c3)cn2)[C@@H]2[C@@H](C)OC(=O)[C@@H]2C[C@@H]1C

AUC(0-t) at 24 h [1]: 1210 ng·h/mL
Compound: CC[C@H]1[C@H](/C=C/c2ccc(-c3cccc(OC)c3)cn2)[C@@H]2[C@@H](C)OC(=O)[C@]2(O)C[C@@H]1C.Cl

IC50 [6]: 225 nM
Compound: CC[C@H]1[C@H](CCc2ccc(-c3cccc(C(F)(F)F)c3)cn2)[C@@H]2[C@@H](C)OC(=O)[C@@H]2C[C@@H]1C
